Measurements from ChEMBL document CHEMBL3352186, “Modification and biological evaluation of thiazole derivatives as novel inhibitors of metastatic cancer cell migration and invasion” (J Med Chem, 2014).
Calls of active or inactive are those of the source. The rule behind the calls is not given here.

Experiments:
[1] = system: MDA-MB-231; assay: Antimigratory activity in human MDA-MB-231 cells after 24 hrs using transwell system by light microscopy; format: functional, cell-based; conditions: MDA-MB-231, 24 h
Summary of the method: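 Transwell chambers: 2.5×10^4 cells in serum-free, phenol red-free medium in the upper chamber, with DMEM + 5% FBS below as chemoattractant. Compounds at 10^-8, 10^-7, 10^-6 and 10^-5 M, with 0.1% DMSO vehicle, for 24 h. Membranes were scrubbed, formalin-fixed, methanol-permeabilized and stained with 0.1% crystal violet. Migrated cells were counted by light microscopy per 100× field as % of vehicle. IC50 is the concentration giving 50% migration inhibition.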

[2] = system: MDA-MB-231; assay: Cytotoxicity against human MDA-MB-231 cells assessed as survival at 1 uM after 5 days; format: functional; conditions: MDA-MB-231, 120 h, read-out: Survival
[3] = system: HeLa (Homo sapiens); assay: Induction of disorganization of actin filaments in human HeLa cells assessed as decrease in F-actin staining intensity near cell membrane at 10^-6 M by phalloidin staining
[4] = system: MDA-MB-231; assay: Antiinvasive activity in human MDA-MB-231 cells at 10 uM after 24 hrs by matrigel assay; format: functional; conditions: MDA-MB-231, 24 h
Summary of the method: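 Cells serum-starved 24 h, trypsinized and resuspended in medium with DMSO or compound; 2.5×10^4 cells/well seeded on Matrigel-coated inserts. Bottom well held 10% FBS medium with DMSO or 10 μM compound. After 24 h, non-invaded cells were scrubbed off and invaded cells fixed (4% formaldehyde, 10 min, RT), stained with 0.04% crystal violet and counted at 100× in five random fields. Result is % invasion relative to DMSO.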

[5] = system: Chorioallantoic membrane; assay: Antiangiogenic activity in chicken egg embryo assessed as inhibition of bFGF/VEGF-induced angiogenesis in chorioallantoic membrane after 3 days; format: functional; conditions: Gallus gallus
Summary of the method: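 Fertilized chick embryos were incubated at 37.5 °C for 3 days, removed from the shell, and kept 7 further days. Each compound was added to a collagen plug containing bFGF (10 ng/plug) plus VEGF (30 ng/plug) and placed on the CAM of 10-day embryos for 3 days. PBS was the negative control. Plugs were imaged and scored masked on a 0–3 angiogenesis scale, reported as mean ± SEM, and analysed by one-way ANOVA with Dunnett's test.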

[6] = system: MDA-MB-231; assay: Antimigratory activity in human MDA-MB-231 cells over-expressed with fascin assessed as inhibition of cell migration at 10 uM after 24 hrs by Transwell assay

| Structure (SMILES) | IC50 [1] [µM] | viability at 1 µM [2] [%] | Activity [3] | inhibition at 10 µM [4] [%] | inhibition [5] | inhibition [6] |
| --- | --- | --- | --- | --- | --- | --- |
| COc1cc(-c2cs/c(=N\C(=O)c3ccc(Cl)cc3)n2C)cc(OC)c1OC | 0.758 | 77.6 | – | – | – | – |
| COc1ccccc1C(=O)Nc1nc(-c2cc(OC)c(OC)c(OC)c2)cs1 | 8.5 | 104 | – | – | – | – |
| COc1ccccc1C(=O)N(C)c1nc(-c2cc(OC)c(OC)c(OC)c2)cs1 | > 25 | 109 | – | – | – | – |
| Cc1ccc(-c2csc(NS(=O)(=O)c3ccccc3)n2)c(C)c1 | 11 | 137 | – | – | – | – |
| Cn1c(-c2cc(C(F)(F)F)cc(C(F)(F)F)c2)cs/c1=N\C(=O)c1ccccc1 | 0.0961 | 79.8 | – | – | – | – |
| O=C(Nc1nc(-c2cccc(Br)c2)cs1)c1ccccc1 | 10 | 78 | – | – | – | – |
| Cc1ccc(-c2cn(C)/c(=N/C(=O)c3ccccc3)s2)cc1 | > 25 | 113 | – | – | – | – |
| CCCN(C(=O)c1ccccc1)c1nc(-c2ccccc2)cs1 | 0.077 | 116 | Active | > 50 | – | – |
| Cn1c(-c2cccc(Cl)c2)cs/c1=N\C(=O)c1ccccc1 | 0.367 | 35.2 | – | – | – | – |
| COc1ccc(C(=O)Nc2nc(-c3cc(OC)c(OC)c(OC)c3)cs2)cc1 | > 25 | 93.8 | – | – | – | – |
| C#CCn1c(-c2ccccc2)cs/c1=N\C(=O)c1ccccc1 | 2.78 | 63 | – | – | – | – |
| CCCCn1c(-c2ccc(C)cc2C)cs/c1=N\C(=O)c1ccccc1 | 0.196 | 70.4 | – | – | – | – |
| COc1cc(-c2csc(N(C)C(=O)c3cccc(OC)c3OC)n2)cc(OC)c1OC | 0.108 | 118 | – | – | – | – |
| C#CCn1c(-c2ccc(C)cc2C)cs/c1=N\C(=O)c1ccccc1 | 3.89 | 70.2 | – | – | – | – |
| COc1ccc(C(=O)N(C)c2nc(-c3cc(OC)c(OC)c(OC)c3)cs2)cc1 | 0.312 | 100 | – | – | – | – |
| Cn1c(-c2ccc(Br)cc2)cs/c1=N\C(=O)c1ccccc1 | 0.125 | 59.3 | – | – | – | – |
| Cc1ccc(-c2cs/c(=N\S(=O)(=O)c3ccccc3)n2C)c(C)c1 | 1.46 | 92.4 | – | – | – | – |
| COc1cccc(C(=O)Nc2nc(-c3cc(OC)c(OC)c(OC)c3)cs2)c1 | 14 | 92.6 | – | – | – | – |
| COc1cccc(C(=O)/N=c2\scc(-c3cc(OC)c(OC)c(OC)c3)n2C)c1 | > 50 | 104 | – | – | – | – |
| COc1ccc(C(=O)N(C)c2nc(-c3cc(OC)c(OC)c(OC)c3)cs2)cc1OC | > 25 | 102 | – | – | – | – |
| C#CCN(C(=O)c1ccccc1)c1nc(-c2ccc(C)cc2C)cs1 | 0.321 | 106 | – | – | – | – |
| CCn1c(-c2ccc(C)cc2C)cs/c1=N\C(=O)c1ccccc1 | 1.95 | 142 | – | > 50 | – | – |

| Structure (SMILES) | IC50 [1] [µM] | viability at 1 µM [2] [%] | Activity [3] | inhibition at 10 µM [4] [%] | inhibition [5] | inhibition [6] |
| --- | --- | --- | --- | --- | --- | --- |
| C=CCn1c(-c2ccc(C)cc2C)cs/c1=N\C(=O)c1ccccc1 | 0.456 | 115 | – | – | – | – |
| CCCn1c(-c2ccccc2)cs/c1=N\C(=O)c1ccccc1 | 0.657 | 100 | – | – | – | – |
| Cc1sc(NC(=O)c2ccccc2)nc1-c1ccc(F)cc1 | 9.1 | 53.7 | – | – | – | – |
| Cc1ccc(-c2csc(N(C)S(=O)(=O)c3ccccc3)n2)c(C)c1 | > 25 | 117 | – | – | – | – |
| COc1cc(C(=O)N(C)c2nc(-c3cc(OC)c(OC)c(OC)c3)cs2)cc(OC)c1OC | 0.47 | 115 | – | – | – | – |
| COc1cc(-c2cs/c(=N\C(=O)c3ccccc3)n2C)cc(OC)c1OC | 1.07 | 88.4 | – | – | – | – |
| CCCCCCCCCCCCn1c(-c2ccc(C)cc2C)cs/c1=N\C(=O)c1ccccc1 | 0.024 | 110 | Active | > 50 | Active | – |
| O=C(Nc1nc(-c2cc(C(F)(F)F)cc(C(F)(F)F)c2)cs1)c1ccccc1 | 0.336 | 85.8 | – | – | – | – |
| Cc1s/c(=N\C(=O)c2ccccc2)n(C)c1-c1ccc(F)cc1 | 0.847 | 83.8 | – | – | – | – |
| Cc1csc(NC(=O)c2ccccc2)n1 | 12 | 103 | – | – | – | – |
| CCCCCCn1c(-c2ccc(C)cc2C)cs/c1=N\C(=O)c1ccccc1 | 0.045 | 90 | Active | > 50 | Active | inactive |
| CCN(C(=O)c1ccccc1)c1nc(-c2ccccc2)cs1 | 0.533 | 129 | – | – | – | – |
| COc1cc(-c2csc(N(C)C(=O)c3ccccc3)n2)cc(OC)c1OC | 10 | 96.4 | – | – | – | – |
| Cn1c(C2CC2)cs/c1=N\C(=O)c1ccccc1 | 0.104 | 90.7 | – | – | – | – |
| CN(C(=O)c1ccccc1)c1nc(-c2ccc(Br)cc2)cs1 | 0.317 | 65.4 | – | – | – | – |
| Cc1sc(N(C)C(=O)c2ccccc2)nc1-c1ccc(F)cc1 | 1.62 | 108 | – | – | – | – |
| COc1ccc(C(=O)Nc2nc(-c3cc(OC)c(OC)c(OC)c3)cs2)cc1OC | > 25 | 87.3 | – | – | – | – |
| Cc1ccc(-c2cnc(NC(=O)c3ccccc3)s2)cc1 | 0.308 | 55.6 | – | – | – | – |
| CCn1c(-c2ccccc2)cs/c1=N\C(=O)c1ccccc1 | 0.0515 | 68.5 | – | – | – | – |
| COc1cc(C(=O)/N=c2\scc(-c3cc(OC)c(OC)c(OC)c3)n2C)cc(OC)c1OC | 1.96 | 81.5 | – | – | – | – |
| O=C(Nc1nc(-c2ccc(Br)cc2)cs1)c1ccccc1 | 9.5 | 82.2 | – | – | – | – |
| O=C(Nc1nc(-c2ccccc2Cl)cs1)c1ccccc1 | 15 | 102 | – | – | – | – |

| Structure (SMILES) | IC50 [1] [µM] | viability at 1 µM [2] [%] | Activity [3] | inhibition at 10 µM [4] [%] | inhibition [5] | inhibition [6] |
| --- | --- | --- | --- | --- | --- | --- |
| COc1ccc(C(=O)/N=c2\scc(-c3cc(OC)c(OC)c(OC)c3)n2C)cc1 | 8.04 | 106 | – | – | – | – |
| CN(C(=O)c1ccccc1)c1nc(-c2ccccc2Cl)cs1 | 0.0416 | 88.9 | – | – | – | – |
| Cn1c(-c2cccc(Br)c2)cs/c1=N\C(=O)c1ccccc1 | 0.302 | 94.4 | – | – | – | – |
| COc1cccc(C(=O)N(C)c2nc(-c3cc(OC)c(OC)c(OC)c3)cs2)c1 | 0.646 | 88.9 | – | – | – | – |
| Cc1ccc(-c2cs/c(=N\C(=O)c3ccccc3)n2C)c(C)c1 | 0.218 | 101 | – | > 50 | – | – |
| O=C(Nc1nc(-c2cccc(Cl)c2)cs1)c1ccccc1 | 0.123 | 71.4 | – | – | – | – |
| Cc1ccc(-c2cnc(N(C)C(=O)c3ccccc3)s2)cc1 | 1.09 | 59.3 | – | – | – | – |
| CN(C(=O)c1ccccc1)c1nc(-c2cccc(Br)c2)cs1 | 0.437 | 104 | – | – | – | – |
| Cc1cs/c(=N\C(=O)c2ccccc2)n1C | 15 | 103 | – | – | – | – |
| Cc1s/c(=N\C(=O)c2ccccc2)n(C)c1-c1ccccc1 | 0.197 | 68.4 | – | – | – | – |
| Cc1sc(NC(=O)c2ccccc2)nc1-c1ccccc1 | > 25 | 99 | – | – | – | – |
| COc1cc(-c2csc(NC(=O)c3cccc(OC)c3OC)n2)cc(OC)c1OC | 15 | 90.1 | – | – | – | – |
| COc1cc(-c2csc(NC(=O)c3ccccc3)n2)cc(OC)c1OC | > 50 | 95 | – | – | – | – |
| COc1ccc(C(=O)Nc2nc(-c3cc(OC)c(OC)c(OC)c3)cs2)c(OC)c1 | > 50 | 93.8 | – | – | – | – |
| COc1cc(-c2csc(NC(=O)c3ccc(Cl)cc3)n2)cc(OC)c1OC | > 25 | 85.6 | – | – | – | – |
| CCCn1c(-c2ccc(C)cc2C)cs/c1=N\C(=O)c1ccccc1 | 0.292 | 85 | – | – | – | – |
| C=CCn1c(-c2ccccc2)cs/c1=N\C(=O)c1ccccc1 | 1.2 | 64.8 | – | – | – | – |
| COc1cc(C(=O)Nc2nc(-c3cc(OC)c(OC)c(OC)c3)cs2)cc(OC)c1OC | 1.03 | 77.6 | – | – | – | – |
| Cn1c(-c2ccccc2Cl)cs/c1=N\C(=O)c1ccccc1 | 0.268 | 72.2 | – | – | – | – |
| COc1ccc(C(=O)N(C)c2nc(-c3cc(OC)c(OC)c(OC)c3)cs2)c(OC)c1 | 5.04 | 119 | – | – | – | – |
